Experimental data pooled from the literature.
Protocols differ between the studies behind these lines.
Dihydrofolate reductase: Dihydrofolate reductase (Bos taurus, UniProt P00376)
MAPK14: Mitogen-activated protein kinase 14 (MAPK14, Homo sapiens, UniProt Q16539)
Si: Sucrase-isomaltase, intestinal (Si, Rattus norvegicus, UniProt P23739)

NC/C(=C\F)COc1cccc(Cn2c(=S)[nH]c(=O)c3[nH]cnc32)c1 — IC50 (Amine oxidase [copper-containing] 3 (Rattus norvegicus, UniProt O08590); enzyme activity, inhibitor): 0.005 µM
Cc1cc(O)c(-c2ccc([C@@H](C)CN(C)C)cc2)c2c1[nH]c(=O)c1sccc12 — IC50 (Cyclin-dependent kinase 14, with cyclin Y (CDK14, Homo sapiens, UniProt O94921); enzyme activity, inhibitor): > 1 µM
COc1ccc(N2N=C(C(C)=O)SC2=C(C#N)C(=O)c2ccc(Nc3cnccn3)cc2)cc1 — IC50 (Dihydrofolate reductase; enzyme activity, inhibitor): 3.82 µM
c1ccc(-c2occc2-c2ccnc3ccccc23)nc1 — IC50 (MAPK14; enzyme activity, inhibitor, ADP detection): > 30 µM
CNCc1cc(-c2cc(O)ccc2OC(F)(F)F)ccc1F — IC50 (Estrogen receptor (ESR1, Homo sapiens, UniProt P03372, D538G); coactivator recruitment, TR-FRET): ~18 µM
CN1CCC(CNc2ccc3ncc(-c4cccc(OC(F)(F)F)c4)n3n2)CC1 — IC50 (5-hydroxytryptamine receptor 1A (HTR1A, Homo sapiens, UniProt P08908); cAMP, agonist): 7.13 µM
Oc1ccccc1-c1n[nH]cc1-c1ccnc2ccccc12 — IC50 (MAPK14; enzyme activity, inhibitor, ADP detection): 0.73 µM
COc1cc(C=O)ccc1O — IC50 (Si; enzyme activity, inhibitor, absorbance): 1350 µM
N=c1sc(C(=O)c2ccc(Nc3cnccn3)cc2)nn1-c1ccccc1 — IC50 (Dihydrofolate reductase; enzyme activity, inhibitor): 6.49 µM
c1ccc(Cc2[nH]nc(-c3ccccn3)c2-c2ccnc3ccccc23)cc1 — IC50 (MAPK14; enzyme activity, inhibitor, ADP detection): 5.2 µM
COc1ccc(N2N=C(C(=O)c3ccc(Nc4cnccn4)cc3)SC2=C(C#N)C#N)cc1 — IC50 (Dihydrofolate reductase; enzyme activity, inhibitor): 0.36 µM
COc1cc(C(=O)O)ccc1O — IC50 (Si; enzyme activity, inhibitor, absorbance): 1650 µM
